In ChEMBL document CHEMBL3085725, “Design, synthesis and molecular modelling studies of novel 3-acetamido-4-methyl benzoic acid derivatives as inhibitors of protein tyrosine phosphatase 1B” (Eur J Med Chem, 2013):

Experiments:
[1] = molecular target: T1, Tyrosine-protein phosphatase non-receptor type 1 (Homo sapiens) (UniProt P18031); test: Inhibition of recombinant human PTP1B at 10 uM by malachite green assay relative to control
T1 sequence (whole entry): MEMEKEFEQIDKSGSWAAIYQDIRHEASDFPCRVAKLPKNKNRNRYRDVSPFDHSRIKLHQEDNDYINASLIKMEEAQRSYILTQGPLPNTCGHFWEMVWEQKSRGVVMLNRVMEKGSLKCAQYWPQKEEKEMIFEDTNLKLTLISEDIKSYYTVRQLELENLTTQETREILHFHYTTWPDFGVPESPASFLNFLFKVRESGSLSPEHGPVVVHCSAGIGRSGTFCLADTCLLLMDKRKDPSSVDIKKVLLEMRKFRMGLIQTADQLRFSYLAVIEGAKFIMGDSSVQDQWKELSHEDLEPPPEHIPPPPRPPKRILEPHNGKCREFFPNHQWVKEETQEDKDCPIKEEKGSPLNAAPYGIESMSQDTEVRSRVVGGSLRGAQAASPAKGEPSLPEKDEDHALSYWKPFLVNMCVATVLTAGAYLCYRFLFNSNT
In short: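 Human recombinant PTP1B incubated with test compound at 10 µM; DMSO as control. Colorimetric, non-radioactive assay detecting free phosphate released, read with Biomol red phosphate reagent (malachite green basis). Percent inhibition is calculated against control activity without inhibitor, taken as 100%, from three independent sets of experiments.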

[2] = molecular target: T2, Tyrosine-protein phosphatase non-receptor type 1 (Homo sapiens, UniProt P18031); test: Inhibition of recombinant human PTP1B by malachite green assay
T2 sequence (P18031 whole entry): T1 sequence (whole entry)
In short: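 Human recombinant PTP1B; compounds giving around 50% inhibition at 10 µM are retested at six concentrations. Free phosphate released is detected colorimetrically with Biomol red (malachite green).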

Danio rerio [3] = species: Danio rerio; test: Toxicity in zebra fish embryo assessed as death at 10 uM after 24 to 72 hrs by visible light microscopy; type: organism-based; conditions: zebrafish, in vivo
In short: (§1)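 Wild-type Indian zebrafish strain kept at 28 °C, 14:10 h light/dark. Embryos from natural mating raised 24 h in E3 medium, dechorionated at 24 hpf with 500 µg/ml Pronase K for 10 min. Six embryos per well exposed to compound at 10 µM final in 0.1% DMSO for 24, 48 and 72 h. Controls received 0.1% DMSO. Embryos scored under visible light microscopy at intervals.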

Danio rerio [4] = test: Toxicity in zebra fish embryo assessed as oedema at 10 uM after 24 to 72 hrs by visible light microscopy; type: organism-based; conditions: zebrafish, in vivo; in short: as §1
Danio rerio [5] = species: Danio rerio; test: Toxicity in zebra fish embryo assessed as deformation at 10 uM after 24 to 72 hrs by visible light microscopy; type: organism-based; conditions: zebrafish, in vivo; in short: as §1
Danio rerio [6] = species: Danio rerio; test: Toxicity in zebra fish embryo assessed as developmental delay at 10 uM after 24 to 72 hrs by visible light microscopy; type: organism-based; conditions: zebrafish, in vivo; in short: as §1

| Compound | inhibition [1] [%] | IC50 [2] [µM] | also measured |
| --- | --- | --- | --- |
| Cc1ccc(C(=O)O)cc1NC(=O)CSc1nnc(-c2ccccc2Cl)o1 | 27.5 |  |  |
| Cc1ccc(C(=O)O)cc1NC(=O)CSc1nnc(-c2cccc(Cl)c2Cl)o1 | 29.9 |  |  |
| Cc1ccc(C(=O)O)cc1NC(=O)CSc1nc2ccccc2s1 | 57.5 | 8.5 |  |
| Cc1ccc(C(=O)O)cc1NC(=O)CSc1nc2ccccc2o1 | 32.8 |  |  |
| Cc1ccc(C(=O)O)cc1NC(=O)CSc1nc2cc([N+](=O)[O-])ccc2[nH]1 | 26.9 |  |  |
| Cc1ccc(C(=O)O)cc1NC(=O)CSc1nc2ccccc2[nH]1 | 47.8 | 15.2 |  |
| Cc1ccc(C(=O)O)cc1NC(=O)CSc1nnc(-c2ccccc2O)o1 | 38.8 |  |  |
| COc1ccc2[nH]c(SCC(=O)Nc3cc(C(=O)O)ccc3C)nc2c1 | 57.5 | 8.2 | Activity (Danio rerio [3]): Non-toxic; Activity (Danio rerio [4]): Non-toxic; Activity (Danio rerio [5]): Non-toxic; Activity (Danio rerio [6]): Non-toxic |

The next lines start with results.

| inhibition [1] [%] | IC50 [2] [µM] | Compound | also measured |
| --- | --- | --- | --- |
| 47 | 10.3 | Cc1ccc(C(=O)O)cc1NC(=O)CSc1nnc(-c2ccc(O)cc2)o1 |  |
| 51.5 | 8.9 | Cc1ccc(-c2nnc(SCC(=O)Nc3cc(C(=O)O)ccc3C)o2)cc1 |  |
| 50.7 | 9.7 | COc1cc(-c2nnc(SCC(=O)Nc3cc(C(=O)O)ccc3C)o2)cc(OC)c1OC |  |
| 43.3 |  | Cc1ccc(C(=O)O)cc1NC(=O)CSc1nnc(-c2ccc(Cl)cc2Cl)o1 |  |
